Compounds with a hit are over-represented: about 4.1% of the library has one in this group of screens.
MrgX1 agonist: activates human MrgX1 receptor signaling; Q96LB2; MrgX1-HEK293 cells, Fluo-4 calcium fluorescence, agonist mode; hits give high values; B-score at 10 µM; 0.44% of 310,000 active; AID 588627;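 active means calcium response B-score plate-corrected fluorescence ratio at least 3 library SD, with starting fluorescence B-score inside 5 SD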
Target sequence (Q96LB2 whole entry, looked up): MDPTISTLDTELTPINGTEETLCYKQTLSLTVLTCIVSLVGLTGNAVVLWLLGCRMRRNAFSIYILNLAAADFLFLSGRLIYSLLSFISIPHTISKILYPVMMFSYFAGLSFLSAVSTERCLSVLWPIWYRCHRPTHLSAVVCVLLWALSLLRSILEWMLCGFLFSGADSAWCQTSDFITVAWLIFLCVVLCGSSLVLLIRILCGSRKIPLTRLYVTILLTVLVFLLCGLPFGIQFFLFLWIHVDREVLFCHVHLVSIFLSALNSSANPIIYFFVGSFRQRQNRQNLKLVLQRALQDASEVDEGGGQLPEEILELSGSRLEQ
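times = overnight plating, then 30 min 37 °C plus 30 min room-temperature dye loading | assay system = stable human MrgX1 HEK293 cell line | input = fifteen thousand cells per well | signal = kinetic calcium dye fluorescence, Fluo-4 NW | dosing = compound delivered in addition one of three | read-out = B-scored fluorescence response ratio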
Kir21 inh: inhibitors of mouse Kir2.1 inward-rectifier potassium channel. HEK293-Kir2.1, FluxOR thallium flux fluorescence; hits give low values. B-score at 10 µM. 0.85% of 310,000 active;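 active means fluorescence ratio B-score at or below minus 3 SD of library scores, with starting-brightness B-score within 2 SD, cut at about -4.2 in these data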;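 further: channel flux triggered by added potassium and thallium sulfate stimulus; B-score of peak minus minimum fluorescence over baseline after thallium stimulus; more negative B-score means stronger Kir2.1 block with less thallium influx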
MrgX1 PAM: human MrgX1 positive allosteric modulation, primary screen | Q96LB2 | MrgX1-HEK293, Fluo-4 calcium flux, FDSS; hits give high values | B-score at 10 µM | 0.63% of 310,000 active | AID 588675;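 active means plate-corrected calcium response at least 3 library SD above typical, normal starting fluorescence, not activating the receptor alone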;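 further: compound read alongside a low EC10 to EC30 dose of BAM8-22 agonist; peak minus trough fluorescence over baseline measured at the second addition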
RGS4 pot: potentiators or activators of RGS4; HEK293 M3R/inducible RGS4, carbachol calcium flux Fluo4; hits give low values; B-score at 10 µM; 0.92% of 310,000 active; AID 463111;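 active means B-score of the integrated calcium signal more than 4 SD below the library mean, with starting fluorescence not abnormally high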;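 further: negative B-score means reduced calcium response which marks RGS4 activation or potentiation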
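test system = M3R-expressing HEK293 line, RGS4 induced by doxycycline | probe or stimulus = carbachol at ECmax as muscarinic agonist stimulus | timing = dye loading 30 min 37 °C, buffer rest 30 min RT | signal = calcium dye Fluo4 fluorescence | evaluation = B score from integrated fluorescence ratio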
RGS4 block: inhibitors of human RGS4 | 0.45% of 310,000 active | B-score at 10 µM | HEK293 M3R/RGS4 inducible, Fluo-4 calcium flux; hits give high values; triggered by carbachol at its EC20;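 active means B-score, a plate-corrected calcium signal, over three deviations above library mean, with baseline fluorescence within five deviations of library mean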;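 further: RGS4 expression induced by doxycycline in cells with stable M3 receptor; B-score is computed from the integrated fluorescence ratio over baseline after carbachol; higher B-score means a larger calcium signal and so more RGS4 inhibition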
Target sequence (P49798 whole entry, looked up): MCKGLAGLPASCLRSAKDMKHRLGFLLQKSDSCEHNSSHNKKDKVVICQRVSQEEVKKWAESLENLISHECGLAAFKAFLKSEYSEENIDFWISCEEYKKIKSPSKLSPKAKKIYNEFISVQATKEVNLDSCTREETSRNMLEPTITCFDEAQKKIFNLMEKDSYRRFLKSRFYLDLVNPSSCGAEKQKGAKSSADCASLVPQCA
MrgX1 antag: human MrgX1 receptor antagonism, primary screen. B-score at 10 µM. MRGX1-HEK293 calcium flux, Fluo-4, BAM8-22 antagonism; hits give low values. 1.3% of 310,000 active. Q96LB2;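 active means calcium-response B-score plate-corrected more than 3 library SD below zero, starting fluorescence within 5 deviations, no agonist response on first addition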;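 further: peak minus trough fluorescence over baseline after final BAM8-22 challenge near maximal dose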
A number is an active result.

For O=C(COC(=O)c1cccc([N+](=O)[O-])c1)c1ccc(OCc2ccccc2)cc1 the results were MrgX1 agonist inactive, Kir21 inh inactive, MrgX1 PAM inactive, RGS4 pot -8.4, RGS4 block inactive and MrgX1 antag inactive.
Cc1ccc(C(=O)CSc2nnc(-c3ccco3)n2C)cc1 was read as MrgX1 agonist inactive, Kir21 inh inactive, MrgX1 PAM inactive, RGS4 pot inactive, RGS4 block inactive and MrgX1 antag inactive.
Screening O=C(Nc1ccc(O)cc1)c1cccc(Oc2ccc([N+](=O)[O-])cc2)c1 returned MrgX1 agonist inactive, Kir21 inh inactive, MrgX1 PAM inactive, RGS4 pot inactive, RGS4 block inactive and MrgX1 antag -5.95.
Cc1sc2nc(CN(C(=O)NC3CCCCC3)C3CCCC3)[nH]c(=O)c2c1C was read as MrgX1 agonist inactive, Kir21 inh inactive, MrgX1 PAM inactive, RGS4 pot inactive, RGS4 block inactive and MrgX1 antag inactive.
CCn1c(SCC(=O)N/N=C/c2ccc(OC)c(OC)c2)nc2ccccc21 was read as MrgX1 agonist inactive, Kir21 inh inactive, MrgX1 PAM inactive, RGS4 pot inactive, RGS4 block inactive and MrgX1 antag inactive.
Screening CC12COC3(C(=O)NCCc4ccccc4)CC1CCC32C (centres undefined) returned MrgX1 agonist inactive, Kir21 inh inactive, MrgX1 PAM inactive, RGS4 pot inactive, RGS4 block inactive and MrgX1 antag inactive.
Screening O=C(NCc1ccccc1)C1(C(F)(F)F)C/C(=C/CCO)CCCO1 (centres undefined) returned MrgX1 agonist inactive, Kir21 inh inactive, MrgX1 PAM inactive, RGS4 pot inactive, RGS4 block inactive and MrgX1 antag inactive.
Screening Cc1ccc(Nc2nc(N)c([N+](=O)[O-])c(NCCO)n2)cc1 returned MrgX1 agonist inactive, Kir21 inh inactive, MrgX1 PAM 8.01, RGS4 pot inactive, RGS4 block inactive and MrgX1 antag inactive.
Screening COc1ccc(F)cc1C(=O)C1CCCN(Cc2cn(C)c3ccccc23)C1 (centres undefined) returned MrgX1 agonist inactive, Kir21 inh inactive, MrgX1 PAM inactive, RGS4 pot inactive, RGS4 block inactive and MrgX1 antag inactive.
Screening Cc1ccc(C(=O)Nc2ccccc2[N+](=O)[O-])cc1S(=O)(=O)N1CCOCC1 returned MrgX1 agonist inactive, Kir21 inh inactive, MrgX1 PAM 8, RGS4 pot inactive, RGS4 block inactive and MrgX1 antag inactive.
For COc1ccc(CNCCC(c2ccccc2)c2ccc3c(c2)OCO3)cc1 (centres undefined) the results were MrgX1 agonist inactive, Kir21 inh -8.1, MrgX1 PAM inactive, RGS4 pot inactive, RGS4 block inactive and MrgX1 antag inactive.
Screening Nc1nc(Nc2cccc(F)c2)nc(NCCO)c1[N+](=O)[O-] returned MrgX1 agonist inactive, Kir21 inh inactive, MrgX1 PAM inactive, RGS4 pot inactive, RGS4 block inactive and MrgX1 antag inactive.
For COc1ccccc1C(CCNCc1ccc(N(C)C)cc1)c1ccc(OC(C)C)cc1 (centres undefined) the results were MrgX1 agonist inactive, Kir21 inh -4.4, MrgX1 PAM inactive, RGS4 pot inactive, RGS4 block inactive and MrgX1 antag inactive.
Cc1ccc(/C=C2\S/C(=N/S(=O)(=O)c3cccs3)NC2=O)cc1 was read as MrgX1 agonist inactive, Kir21 inh inactive, MrgX1 PAM 14.1, RGS4 pot inactive, RGS4 block inactive and MrgX1 antag inactive.
`COc1cccc(OC)c1OCCCCCc1c(C)n[nH]c1C` gave MrgX1 agonist inactive, Kir21 inh -4.5, MrgX1 PAM inactive, RGS4 pot inactive, RGS4 block inactive and MrgX1 antag inactive.
Screening O=C(O)C1Sc2[nH]c(=O)sc2C2c3cc(Cl)ccc3OC(=O)C12 (centres undefined) returned MrgX1 agonist inactive, Kir21 inh inactive, MrgX1 PAM inactive, RGS4 pot inactive, RGS4 block inactive and MrgX1 antag inactive.
Screening O=c1c2ccccc2nnn1CSc1nnc(-c2cccc(S(=O)(=O)N3CCCCC3)c2)o1 returned MrgX1 agonist inactive, Kir21 inh inactive, MrgX1 PAM inactive, RGS4 pot -7.9, RGS4 block inactive and MrgX1 antag inactive.
Screening COc1ccc(/C=C/c2nc(-c3ccccc3O)n[nH]2)cc1 returned MrgX1 agonist inactive, Kir21 inh inactive, MrgX1 PAM inactive, RGS4 pot inactive, RGS4 block inactive and MrgX1 antag inactive.
